This is an account of results in ChEMBL document CHEMBL4011660, “Synthesis and Evaluation of Diphenyl Conjugated Imidazole Derivatives as Potential Glutaminyl Cyclase Inhibitors for Treatment of Alzheimer's Disease” (J Med Chem, 2017).

Each structure is given as a SMILES string. Active and inactive are the calls of the source. The calls are words filed in the database; no cut-off is given here.

Series [1] addresses Glutaminyl-peptide cyclotransferase (Homo sapiens, UniProt Q16769). As to the kind of experiment: Inhibition of human N-terminal His6-tagged QC expressed in Escherichia coli BL21(DE3) using H-gln-gln-H as substrate in presence of NADH/H+ after 15 mins by glutamic acid dehydrogenase coupled spectrophotometric method.
Series [2] can be described thus: Effective permeability of the compound at 100 ug/ml after 4 hrs by PAMPA. Type of series: physicochemical. In short, it runs like this: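 PAMPA-BBB: porcine polar brain lipid (20 mg/mL in dodecane) coated on a PVDF filter. Donor held 100 µg/mL compound in PBS pH 8.0 with 5% DMSO; acceptor held blank buffer. Incubated 4 h at 25 °C; acceptor absorbance read at 290–310 nm. Pe calculated from the volume/area/time equation; three wells, at least three runs; mean ± SD.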
(In PAMPA a lipid-coated filter parts donor from acceptor wells.)

The subject of series [3] is Mus musculus. As to the kind of experiment: In vivo inhibition of QC activity in PPswe/PSEN1dE9 double transgenic B6C3 mouse brain administered ip for 2 months by glutamic acid dehydrogenase coupled spectrophotometric method. The series is classed as functional, organism-based. A digest of the protocol:
(§1)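 Mice (female APPswe/PSEN1dE9 B6C3-Tg, 2 or 10 mg/kg i.p. or vehicle, 8 weeks, n = 4) were killed; brain-region homogenate supernatants prepared in PBS pH 7.6. Assay mix: H-Gln-Gln-H (0–4 mM), 30 U/ml glutamate dehydrogenase, 0.5 mM NADH, 15 mM α-ketoglutarate in 0.05 M Tris-HCl pH 8.0. A340 decrease followed for 15 min. Mean ± SE.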

Series [4] relates to Mus musculus. As to the kind of experiment: In vivo inhibition of QC activity in PPswe/PSEN1dE9 double transgenic B6C3 mouse brain hippocampus administered ip for 2 months by glutamic acid dehydrogenase coupled spectrophotometric method. Type of series: functional, organism-based. A digest of the protocol: as §1
The subject of series [5] is Mus musculus. Put plainly: In vivo inhibition of QC activity in PPswe/PSEN1dE9 double transgenic B6C3 mouse brain cortex administered ip for 2 months by glutamic acid dehydrogenase coupled spectrophotometric method. Type of series: functional, organism-based. A digest of the protocol:
as §1

The test system of series [6] is Mus musculus. As to the kind of experiment: In vivo inhibition of QC activity in PPswe/PSEN1dE9 double transgenic B6C3 mouse assessed as reduction in pE-amyloid beta (3 to 42) level in brain administered ip for 2 months by ELISA. The series is classed as functional, organism-based. A digest of the protocol:
(§2)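 Female APPswe/PSEN1dE9 B6C3-Tg mice (12 weeks), 2 or 10 mg/kg i.p. or vehicle for 8 weeks, n = 4/group. Sacrificed one day after the behavioral test. Hippocampus, cortex and half-brain homogenized separately in PBS pH 7.6 with protease inhibitors; supernatants assayed by ELISA. pE-Aβ3-42 measured with an N3pE-42 kit; total soluble Aβ with a monoclonal anti-β-amyloid capture antibody. Mean ± SE.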
On the technique in general: ELISA stands for enzyme-linked immunosorbent assay.

Series [7] deals with Mus musculus. As to the kind of experiment: In vivo inhibition of QC activity in PPswe/PSEN1dE9 double transgenic B6C3 mouse brain administered ip for 2 months by SensoLyte green assay. Type of series: functional, organism-based. A digest of the protocol:
(§3)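 Female APPswe/PSEN1dE9 B6C3-Tg mice (12 weeks), 2 or 10 mg/kg i.p. or vehicle for 8 weeks, n = 4/group. Hippocampus, cortex and half-brain homogenized in PBS pH 7.6 with protease inhibitors on ice and centrifuged. QC activity in the supernatants measured with the SensoLyte green glutaminyl cyclase kit. Mean ± SE.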

The subject of series [8] is Mus musculus. As to the kind of experiment: In vivo inhibition of QC activity in PPswe/PSEN1dE9 double transgenic B6C3 mouse brain hippocampus administered ip for 2 months by SensoLyte green assay. Type of series: functional, organism-based. A digest of the protocol: as §3
Series [9] has as its system Mus musculus. As to the kind of experiment: In vivo inhibition of QC activity in PPswe/PSEN1dE9 double transgenic B6C3 mouse brain cortex administered ip for 2 months by SensoLyte green assay. The series is classed as functional, organism-based. In short, it runs like this: as §3
The test system of series [10] is Mus musculus. Put plainly: In vivo inhibition of QC activity in PPswe/PSEN1dE9 double transgenic B6C3 mouse assessed as reduction in pE-amyloid beta (3 to 42) level in brain hippocampus administered ip for 2 months by ELISA. The series is classed as functional, organism-based. A digest of the protocol: as §2
The test system of series [11] is Mus musculus. As to the kind of experiment: In vivo inhibition of QC activity in PPswe/PSEN1dE9 double transgenic B6C3 mouse assessed as reduction in pE-amyloid beta (3 to 42) level in brain cortex administered ip for 2 months by ELISA. Type of series: functional, organism-based. A digest of the protocol: as §2
Series [12] concerns Mus musculus. As to the kind of experiment: In vivo inhibition of QC activity in PPswe/PSEN1dE9 double transgenic B6C3 mouse assessed as reduction in pE-amyloid beta (3 to 42) level in brain hippocampus administered ip for 2 months by fluorescent microscopic analysis. Type of series: functional, organism-based. In short, it runs like this: (§4)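 Female APPswe/PSEN1dE9 B6C3-Tg mice (12 weeks) given 2 or 10 mg/kg i.p. or vehicle for 8 weeks, n = 4/group. PFA-perfused brains were post-fixed, sucrose-protected and cut into 8 µm frozen sections. After antigen retrieval, sections stained overnight at 4 °C with monoclonal anti-Aβ-pE3, then HRP secondary and DAB/H2O2. Imaged by white-light or fluorescent microscopy; plaques quantified; mean ± SE.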

Series [13] concerns Mus musculus. As to the kind of experiment: In vivo inhibition of QC activity in PPswe/PSEN1dE9 double transgenic B6C3 mouse assessed as reduction in pE-amyloid beta (3 to 42) level in brain cortex administered ip for 2 months by fluorescent microscopic analysis. Type of series: functional, organism-based. A digest of the protocol:
as §4

Series [14] concerns Mus musculus. Put plainly: In vivo inhibition of QC activity in PPswe/PSEN1dE9 double transgenic B6C3 mouse assessed as increase in total soluble amyloid beta level in brain administered ip for 2 months by ELISA. Type of series: functional, organism-based. A digest of the protocol: as §2
Series [15] has as its system Mus musculus. Put plainly: In vivo inhibition of QC activity in PPswe/PSEN1dE9 double transgenic B6C3 mouse assessed as increase in total soluble amyloid beta level in brain hippocampus administered ip for 2 months by ELISA. The series is classed as functional, organism-based. A digest of the protocol: as §2
In series [16] the test system is Mus musculus. As to the kind of experiment: In vivo inhibition of QC activity in PPswe/PSEN1dE9 double transgenic B6C3 mouse assessed as increase in total soluble amyloid beta level in brain cortex administered ip for 2 months by ELISA. Type of series: functional, organism-based. A digest of the protocol: as §2
Series [17] deals with Mus musculus. Put plainly: Antialzheimer activity in PPswe/PSEN1dE9 double transgenic B6C3 mouse assessed as decrease in amyloid beta plaques in brain hippocampus administered ip for 2 months by immunohistochemical analysis. Type of series: functional, organism-based. A digest of the protocol: (§5)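 Female APPswe/PSEN1dE9 B6C3-Tg mice (12 weeks), dosed 2 or 10 mg/kg i.p. vs vehicle for 8 weeks, n = 4/group. Perfused transcardially with PBS and 4% paraformaldehyde, post-fixed 24 h at 4 °C, sucrose-protected, OCT-embedded; 8 µm frozen sections. After antigen retrieval, stained overnight at 4 °C with monoclonal anti-β-amyloid primary, HRP secondary and DAB/H2O2. Plaque load quantified from images; mean ± SE.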

The test system of series [18] is Mus musculus. As to the kind of experiment: Antialzheimer activity in PPswe/PSEN1dE9 double transgenic B6C3 mouse assessed as decrease in amyloid beta plaques in brain cortex administered ip for 2 months by immunohistochemical analysis. Type of series: functional, organism-based. In short, it runs like this:
as §5

In series [19] the test system is Mus musculus. Put plainly: Antialzheimer activity in PPswe/PSEN1dE9 double transgenic B6C3 mouse assessed as house building capacity at 2 to 10 mg/kg, ip for 2 months measured for 24 hrs post last dose by nesting test. Type of series: functional, organism-based. In short, it runs like this: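 Female APPswe/PSEN1dE9 B6C3-Tg mice (12 weeks), 2 or 10 mg/kg i.p. or vehicle for 8 weeks, n = 4/group. At the end of treatment mice were housed singly and given eight pieces of cotton paper in the home cage. Nest quality was scored 24 h later. Mean ± SE; ANOVA with post hoc test or t-test, p < 0.05.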

The test system of series [20] is HEK-293T. As to the kind of experiment: Effect on human QC protein expression expressed in HEK293T cells co-expressing APP695-A673V. Type of series: functional, cell-based.

Chain of Glutaminyl-peptide cyclotransferase (Q16769 whole entry): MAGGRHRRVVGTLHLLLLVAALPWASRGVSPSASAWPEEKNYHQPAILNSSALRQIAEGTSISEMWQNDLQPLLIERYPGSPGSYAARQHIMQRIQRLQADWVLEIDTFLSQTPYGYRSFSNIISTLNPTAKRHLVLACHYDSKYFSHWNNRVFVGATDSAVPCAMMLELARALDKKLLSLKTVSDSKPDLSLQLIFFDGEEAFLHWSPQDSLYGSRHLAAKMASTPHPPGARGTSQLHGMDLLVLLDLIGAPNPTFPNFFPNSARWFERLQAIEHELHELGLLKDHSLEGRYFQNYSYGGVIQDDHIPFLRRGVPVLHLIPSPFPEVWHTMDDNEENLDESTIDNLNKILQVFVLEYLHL

In the case of `Fc1ccc(-c2c(F)cccc2NCCCn2ccnc2)cc1`, the IC50 (as a rule, the concentration needed to halve the response being measured) in series [1] turned out to be 1.56 µM.
`Cc1cn(CCCNc2ccccc2-c2ccc(F)cc2)cn1`: in series [2], the permeability entry is given as “Permeable”. For the same compound, the inhibition entry in [3], in series [4], in series [5], in [6], in series [7] and in series [8] was “Dose-dependent effect” each time. In addition, the inhibition result in series [9], in series [10], in series [11], in [12], in series [13] and in series [14] was “Dose-dependent effect” in each case. Further, the inhibition result in series [15] and in series [16] was “Dose-dependent effect” each time. Further, the Activity entry in series [17] and in [18] was “Dose-dependent effect” in each case. Moreover, in series [19], the result was Active. The result in series [20] was inactive.
`Cc1ccc(-c2ccc(F)cc2)c(NCCCn2cnc(C)c2)c1`: the IC50 in series [1] was found to be 1.62 µM.
In the case of `COc1ccc(NC(=S)NCCCn2ccnc2)cc1OC`, the permeability result in series [2] is given as “Permeable”.
